Experimental data published in ChEMBL document CHEMBL1165950, “Design and synthesis of new potent anticancer pyrazoles with high FLT3 kinase inhibitory selectivity” (Bioorg Med Chem, 2010).

Key:
Assay type in all cases: functional
TK-10 = experiment: Cytotoxicity against human TK10 cells assessed as cell growth at 10 uM after 48 hrs by sulforhodamine B assay; details: TK-10, 48 h, read-out: Activity
Malme-3M = experiment: Cytotoxicity against human MALME-3M cells assessed as cell growth at 100 nM after 48 hrs by sulforhodamine B assay; details: read-out: Activity
HCC 2998 [1] = experiment: Cytotoxicity against human HCC2998 cells assessed as cell growth at 0.001 uM after 48 hrs by sulforhodamine B assay; details: HCC 2998, 48 h, read-out: Activity
OVCAR-3 [2] = experiment: Cytotoxicity against human OVCAR-3 cells assessed as cell growth at 10 uM after 48 hrs by sulforhodamine B assay; details: OVCAR-3, 48 h, read-out: Activity
NCI/ADR-RES = experiment: Cytotoxicity against human NCI/ADR-RES cells assessed as cell growth at 10 uM after 48 hrs by sulforhodamine B assay; details: read-out: Activity
IGROV-1 = experiment: Cytotoxicity against human IGROV1 cells assessed as cell growth at 100 nM after 48 hrs by sulforhodamine B assay; details: IGROV-1, 48 h, read-out: Activity
UO-31 = experiment: Cytotoxicity against human UO31 cells assessed as cell growth at 100 nM after 48 hrs by sulforhodamine B assay; details: UO-31, 48 h, read-out: Activity
NCI-H23 = experiment: Cytotoxicity against human NCI-H23 cells assessed as cell growth at 1 uM after 48 hrs by sulforhodamine B assay; details: NCI-H23, 48 h, read-out: Activity
NCI-H460 [3] = experiment: Cytotoxicity against human NCI-H460 cells assessed as cell growth at 0.01 uM after 48 hrs by sulforhodamine B assay; details: NCI-H460, 48 h, read-out: Activity
HCC 2998 [4] = experiment: Cytotoxicity against human HCC2998 cells assessed as cell growth at 0.01 uM after 48 hrs by sulforhodamine B assay; details: HCC 2998, 48 h, read-out: Activity
BT-549 [5] = experiment: Cytotoxicity against human BT549 cells assessed as cell growth at 0.01 uM after 48 hrs by sulforhodamine B assay; details: BT-549, 48 h, read-out: Activity
Summary of the method: (§1)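 NCI-60 five-dose screen. Cells were grown in RPMI 1640 with 5% FBS and 2 mM L-glutamine, plated at 5000–40,000 cells/well and preincubated for 24 h. Time-zero plates were TCA-fixed. DMSO-solubilized drug was added at five concentrations (10-fold or ½-log serial dilutions) for 48 h at 37 °C, 5% CO2. Cells were TCA-fixed, stained with 0.4% SRB and read at 515 nm. Percent growth used time-zero, control and test absorbances.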

NCI-H460 [6] = experiment: Cytotoxicity against human NCI-H460 cells assessed as cell growth at 10 uM after 48 hrs by sulforhodamine B assay; details: NCI-H460, 48 h, read-out: Activity
M14 [7] = experiment: Cytotoxicity against human M14 cells assessed as cell growth at 100 nM after 48 hrs by sulforhodamine B assay; details: M14, 48 h, read-out: Activity
K562 = experiment: Cytotoxicity against human K562 cells assessed as cell growth at 100 nM after 48 hrs by sulforhodamine B assay; details: K562, 48 h, read-out: Activity
NCI-H322M = experiment: Cytotoxicity against human NCI-H322M cells assessed as cell growth at 1 uM after 48 hrs by sulforhodamine B assay; details: read-out: Activity
NCI-H522 = experiment: Cytotoxicity against human NCI-H522 cells assessed as cell growth at 10 uM after 48 hrs by sulforhodamine B assay; details: NCI-H522, 48 h, read-out: Activity
UACC-257 = experiment: Cytotoxicity against human UACC257 cells assessed as cell growth at 100 nM after 48 hrs by sulforhodamine B assay; details: UACC-257, 48 h, read-out: Activity
M14 [8] = experiment: Cytotoxicity against human M14 cells assessed as cell growth at 0.01 uM after 48 hrs by sulforhodamine B assay; details: M14, 48 h, read-out: Activity
OVCAR-5 [9] = experiment: Growth inhibition of human OVCAR5 cells after 48 hrs by sulforhodamine B assay; details: OVCAR-5, 48 h; for CC50: read-out: LC50 (the source's name)
Summary of the method: (§2)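 NCI 60-cell screen, five-dose mode. Cells grown in RPMI 1640 with 5% FBS and 2 mM L-glutamine and plated at 5000-40,000 cells/well according to doubling time. After 24 h preincubation, a Tz plate was TCA-fixed. Five concentrations (10-fold or 1/2 log dilutions) were applied for 48 h at 37 °C. SRB staining read at 515 nm. IC50 taken from [(Ti-Tz)/(C-Tz)]×100 = 50.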

[10] = Cytotoxicity against human Hs 578T cells assessed as cell growth at 10 uM after 48 hrs by sulforhodamine B assay; details: read-out: Activity
COLO 205 = experiment: Cytotoxicity against human COLO205 cells assessed as cell growth at 10 uM; details: read-out: Activity
Summary of the method: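 Single-dose NCI-60 screen at 10 µM. Cells were grown in RPMI 1640 with 5% FBS and 2 mM L-glutamine, then treated for 48 h at 37 °C. Protein was measured by SRB staining with absorbance at 515 nm. Percentage growth was recorded, and inhibition percentage was calculated as 100 minus growth percentage.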

HT-29 = experiment: Cytotoxicity against human HT-29 cells assessed as cell growth at 10 uM after 48 hrs by sulforhodamine B assay; details: HT-29, 48 h, read-out: Activity
MOLT-4 = experiment: Cytotoxicity against human MOLT4 cells assessed as cell growth at 100 nM after 48 hrs by sulforhodamine B assay; details: MOLT-4, 48 h, read-out: Activity
SK-MEL-28 = experiment: Cytotoxicity against human SK-MEL-28 cells assessed as cell growth at 0.01 uM after 48 hrs by sulforhodamine B assay; details: SK-MEL-28, 48 h, read-out: Activity
MDA-MB-231 = experiment: Cytotoxicity against human MDA-MB-231 cells assessed as cell growth at 1 uM after 48 hrs by sulforhodamine B assay; details: MDA-MB-231, 48 h, read-out: Activity
OVCAR-3 [11] = experiment: Cytotoxicity against human OVCAR-3 cells assessed as cell growth at 10 uM; details: read-out: Activity
Summary of the method: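 NCI-60 screen: cells grown in RPMI 1640 with 5% FBS and 2 mM L-glutamine, plated at 5000–40,000 cells/well according to doubling time, and preincubated 24 h at 37 °C, 5% CO2. The single 10 µM dose (DMSO stock) was added, then incubated 48 h. Cells were TCA-fixed and stained with 0.4% SRB, read at 515 nm, and growth % calculated against time-zero and control plates.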

UACC-62 = experiment: Growth inhibition of human UACC62 cells after 48 hrs by sulforhodamine B assay; details: UACC-62, 48 h; for CC50: read-out: LC50 (the source's name); summary of the method: as §2
BT-549 [12] = experiment: Cytotoxicity against human BT549 cells assessed as cell growth at 100 nM after 48 hrs by sulforhodamine B assay; details: BT-549, 48 h, read-out: Activity; summary of the method: as §1
OVCAR-5 [13] = experiment: Cytotoxicity against human OVCAR5 cells assessed as cell growth at 100 nM after 48 hrs by sulforhodamine B assay; details: OVCAR-5, 48 h, read-out: Activity
HOP-62 = experiment: Growth inhibition of human HOP62 cells after 48 hrs by sulforhodamine B assay; details: HOP-62, 48 h; summary of the method: as §2

## COc1cc(C)cc(-c2c(-c3ccnc(-c4ccc(C(C)=O)cc4)c3)cnn2CC#N)c1
TK-10
  growth at 10 µM: 60%
Malme-3M
  growth at 0.1 µM: 97%
HCC 2998 [1]
  growth at 0.001 µM: 95%
OVCAR-3 [2]
  growth at 10 µM: -17%
NCI/ADR-RES
  growth at 10 µM: 11%
IGROV-1
  growth at 0.1 µM: 83%
UO-31
  growth at 0.1 µM: 78%
NCI-H23
  growth at 1 µM: 19%
NCI-H460 [3]
  growth at 0.01 µM: 98%
HCC 2998 [4]
  growth at 0.01 µM: 98%
BT-549 [5]
  growth at 0.01 µM: 86%
NCI-H460 [6]
  growth at 10 µM: 2%
M14 [7]
  growth at 0.1 µM: 79%
K562
  growth at 0.1 µM: 47%
NCI-H322M
  growth at 1 µM: 69%
NCI-H522
  growth at 10 µM: -10%
UACC-257
  growth at 0.1 µM: 81%
M14 [8]
  growth at 0.01 µM: 86%
OVCAR-5 [9]
  GI50: > 100 µM
  TGI: > 100 µM
  CC50: > 100 µM
[10]
  growth at 10 µM: -27%
COLO 205
  growth at 10 µM: 42.6%
HT-29
  growth at 10 µM: 6%
MOLT-4
  growth at 0.1 µM: 81%
SK-MEL-28
  growth at 0.01 µM: 94%
MDA-MB-231
  growth at 1 µM: 21%
OVCAR-3 [11]
  growth at 10 µM: 100%
UACC-62
  GI50: 4.05 µM
  TGI: > 100 µM
  CC50: > 100 µM
BT-549 [12]
  growth at 0.1 µM: 82%
OVCAR-5 [13]
  growth at 0.1 µM: 89%
HOP-62
  GI50: 3.35 µM
  LC50 (50% lethal concentration): > 100 µM
  TGI: > 100 µM

## COc1cc(C)cc(-c2nn(CC#N)cc2-c2ccc(-c3cccc(C(C)=O)c3)nc2)c1
TK-10
  growth at 10 µM: -29%
Malme-3M
  growth at 0.1 µM: 66%
HCC 2998 [1]
  growth at 0.001 µM: 87%
OVCAR-3 [2]
  growth at 10 µM: -64%
NCI/ADR-RES
  growth at 10 µM: -14%
IGROV-1
  growth at 0.1 µM: 88%
UO-31
  growth at 0.1 µM: 79%
NCI-H23
  growth at 1 µM: 17%
NCI-H460 [3]
  growth at 0.01 µM: 104%
HCC 2998 [4]
  growth at 0.01 µM: 87%
BT-549 [5]
  growth at 0.01 µM: 90%
NCI-H460 [6]
  growth at 10 µM: -81%
M14 [7]
  growth at 0.1 µM: 58%
K562
  growth at 0.1 µM: 27%
NCI-H322M
  growth at 1 µM: 24%
NCI-H522
  growth at 10 µM: -40%
UACC-257
  growth at 0.1 µM: 70%
M14 [8]
  growth at 0.01 µM: 93%
OVCAR-5 [9]
  GI50: 2.43 µM
  TGI: 33.9 µM
  CC50: > 100 µM
[10]
  growth at 10 µM: -57%
COLO 205
  growth at 10 µM: -44.6%
HT-29
  growth at 10 µM: -11%
MOLT-4
  growth at 0.1 µM: 84%
SK-MEL-28
  growth at 0.01 µM: 93%
MDA-MB-231
  growth at 1 µM: 13%
OVCAR-3 [11]
  growth at 10 µM: 12.5%
UACC-62
  GI50: 4.36 µM
  TGI: > 100 µM
  CC50: > 100 µM
BT-549 [12]
  growth at 0.1 µM: 85%
OVCAR-5 [13]
  growth at 0.1 µM: 68%
HOP-62
  GI50: 3.07 µM
  LC50 (50% lethal concentration): > 100 µM
  TGI: 36.9 µM

## Cc1cc(O)cc(-c2nn(CC#N)cc2-c2ccnc(-c3ccc(Oc4ccccc4)cc3)c2)c1
TK-10
  growth at 10 µM: -89%
Malme-3M
  growth at 0.1 µM: 93%
HCC 2998 [1]
  growth at 0.001 µM: 96%
OVCAR-3 [2]
  growth at 10 µM: -100%
NCI/ADR-RES
  growth at 10 µM: -52%
IGROV-1
  growth at 0.1 µM: 86%
UO-31
  growth at 0.1 µM: 85%
NCI-H23
  growth at 1 µM: -64%
NCI-H460 [3]
  growth at 0.01 µM: 100%
HCC 2998 [4]
  growth at 0.01 µM: 89%
BT-549 [5]
  growth at 0.01 µM: 91%
NCI-H460 [6]
  growth at 10 µM: -88%
M14 [7]
  growth at 0.1 µM: 94%
K562
  growth at 0.1 µM: 46%
NCI-H322M
  growth at 1 µM: 35%
NCI-H522
  growth at 10 µM: -93%
UACC-257
  growth at 0.1 µM: 84%
M14 [8]
  growth at 0.01 µM: 96%
OVCAR-5 [9]
  GI50: 4.84 µM
  TGI: 19.2 µM
  CC50: 48.3 µM
[10]
  growth at 10 µM: -49%
COLO 205
  growth at 10 µM: 28.4%
HT-29
  growth at 10 µM: -89%
MOLT-4
  growth at 0.1 µM: 79%
SK-MEL-28
  growth at 0.01 µM: 94%
MDA-MB-231
  growth at 1 µM: -13%
OVCAR-3 [11]
  growth at 10 µM: 96%
UACC-62
  GI50: 4.67 µM
  TGI: 18.1 µM
  CC50: 44.4 µM
BT-549 [12]
  growth at 0.1 µM: 84%
OVCAR-5 [13]
  growth at 0.1 µM: 82%
HOP-62
  GI50: 1.17 µM
  LC50 (50% lethal concentration): 52.3 µM
  TGI: 24.7 µM
